According to ChEMBL document CHEMBL1136744, “Synthesis and activity of substituted 2-phenylquinolin-4-amines, antagonists of immunostimulatory CpG-oligodeoxynucleotides” (J Med Chem, 2003):

Experiment: Ability to reverse action of CpG-ODN on WEHI 231 murine B-cell lymphoma cells
Type: functional, cell-based, Mus musculus
In short: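 WEHI 231 murine B-lymphoma cells at 2 × 10⁵ per mL; anti-surface IgM (10 μg/mL) kills them, and CpG-ODN 1760 (6 µg/mL) reverses this. Compounds were added in triplicate at 3-fold dilutions, with or without anti-IgM. Cells were incubated 16 h at 37 °C, then pulsed with 0.5 μCi ³H-thymidine for 4 h. The concentration halving the CpG-ODN effect was read graphically from log dose-response plots. Quinacrine served as internal control.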

Compound	Log 1/EC50
Cc1cccc(-c2cc(NCCC3CCCN3C)c3ccccc3n2)c1 (stereo unspecified)	7.85
Cc1ccc(-c2cc(NCCCn3ccnc3)c3ccccc3n2)cc1	6.98
CN(C)CCCCCNc1cc(-c2ccc(N3CCN(C)CC3)cc2)nc2ccccc12	8.84
CN(C)CCCNc1cc(-c2ccc(F)cc2)nc2ccccc12	7.86
CN(C)CCNc1cc(-c2ccc(N3CCCCC3)cc2)nc2ccccc12	8.27
CN(C)CCCCNc1cc(-c2ccc(N3CCN(C)CC3)cc2)nc2ccccc12	8.91
Cc1cccc(-c2cc(NCCCN(C)C)c3ccccc3n2)c1	7.88
CCN1CCCC1CNc1cc(-c2cccc(C)c2)nc2ccccc12 (stereo unspecified)	7.66
Fc1ccc(-c2cc(NCCN3CCCC3)c3ccccc3n2)cc1	7.62
CN1CCN(c2ccc(-c3cc(NCCCN4CCOCC4)c4ccccc4n3)cc2)CC1	8.66
CN(C)CCCNc1cc(-c2ccc(N3CCCCC3)cc2)nc2ccccc12	7.8
CN1CCN(c2ccc(-c3cc(NCCC4CCCN4C)c4ccccc4n3)cc2)CC1 (stereo unspecified)	8.7
CN(C)CCCNc1cc(-c2ccc(CN3CCN(C)CC3)cc2)nc2ccccc12	8.04
CN1CCN(Cc2cccc(-c3cc(NCCCn4ccnc4)c4ccccc4n3)c2)CC1	6.92
CN1CCN(Cc2cc(Nc3cc(-c4ccc(N5CCN(C)CC5)cc4)nc4ccccc34)cc(CN3CCN(C)CC3)c2O)CC1	8.85
OCCCCCNc1cc(-c2ccc(F)cc2)nc2ccccc12	5.16
CN(C)CCNc1cc(-c2ccc(N3CCN(C)CC3)cc2)nc2ccccc12	9.12
Cc1cccc(-c2cc(NCCCN3CCOCC3)c3ccccc3n2)c1	7.3
CCN(CC)CCNc1cc(-c2cccc(C)c2)nc2ccccc12	7.65
Cc1cccc(-c2cc(NCCCN3CCN(C)CC3)c3ccccc3n2)c1	7.56
CN1CCN(Cc2cccc(-c3cc(NCCC4CCCN4C)c4ccccc4n3)c2)CC1 (stereo unspecified)	8.11
CN1CCN(CCCNc2cc(-c3ccc(CN4CCN(C)CC4)cc3)nc3ccccc23)CC1	8.17
CN1CCN(c2ccc(-c3cc(NCCCCN4CCCC4)c4ccccc4n3)cc2)CC1	8.26

Other lines, results leading:

Log 1/EC50	Compound
7.17	Fc1ccc(-c2cc(NCCCN3CCOCC3)c3ccccc3n2)cc1
7.73	CCN(CC)CCNc1cc(-c2ccc(C)cc2)nc2ccccc12
7.91	Cc1ccc(-c2cc(NCCN(C)C)c3ccccc3n2)cc1
7.73	CN1CCN(CCNc2cc(-c3ccc(F)cc3)nc3ccccc23)CC1
7.68	Fc1ccc(-c2cc(NCCCCN3CCCC3)c3ccccc3n2)cc1
8.76	CN1CCN(Cc2cc(Nc3cc(-c4ccc(F)cc4)nc4ccccc34)cc(CN3CCN(C)CC3)c2O)CC1
7.77	CCN1CCCC1CNc1cc(-c2ccc(F)cc2)nc2ccccc12 (stereo unspecified)
7.57	Cc1ccc(-c2cc(NCCCN3CCOCC3)c3ccccc3n2)cc1
8.62	CN1CCN(c2ccc(-c3cc(NCCN4CCCC4)c4ccccc4n3)cc2)CC1
7.88	Cc1ccc(-c2cc(Nc3ccc(O)c(CN4CCN(C)CC4)c3)c3ccccc3n2)cc1
7.94	Cc1ccc(-c2cc(NCCCN(C)C)c3ccccc3n2)cc1
7.67	CN1CCN(Cc2cc(Nc3cc(-c4ccc(F)cc4)nc4ccccc34)ccc2O)CC1
7.86	Cc1ccc(-c2cc(NCCCN3CCN(C)CC3)c3ccccc3n2)cc1
7.88	CN1CCCC1CCNc1cc(-c2ccc(F)cc2)nc2ccccc12 (stereo unspecified)
7.81	NCCCCCNc1cc(-c2ccc(F)cc2)nc2ccccc12
7.76	CN(C)CCCCNc1cc(-c2ccc(F)cc2)nc2ccccc12
8.82	CN1CCN(CCNc2cc(-c3ccc(N4CCN(C)CC4)cc3)nc3ccccc23)CC1
5.88	Cc1ccc(-c2cc(OCCN(C)C)c3ccccc3n2)cc1
9	CN(C)CCCNc1cc(-c2ccc(N3CCN(C)CC3)cc2)nc2ccccc12
7.66	CCN1CCCC1CNc1cc(-c2ccc(C)cc2)nc2ccccc12 (stereo unspecified)
5.74	Cc1ccc(-c2cc(NCCCCCO)c3ccccc3n2)cc1
7.33	CN(C)CCCCNc1cc(-c2ccc(N3CCCCC3)cc2)nc2ccccc12
5.51	Cc1cccc(-c2cc(OCCN(C)C)c3ccccc3n2)c1
8.84	Cc1ccc(-c2cc(Nc3cc(CN4CCN(C)CC4)c(O)c(CN4CCN(C)CC4)c3)c3ccccc3n2)cc1
8.15	CN(C)CCNc1cc(-c2ccc(CN3CCN(C)CC3)cc2)nc2ccccc12
8.49	CN1CCN(Cc2ccc(-c3cc(NCCN4CCCC4)c4ccccc4n3)cc2)CC1
7.74	Cc1cccc(-c2cc(NCCN(C)C)c3ccccc3n2)c1
6.71	Cc1cccc(-c2cc(NCCCn3ccnc3)c3ccccc3n2)c1
